# Assay results published in ChEMBL document CHEMBL1154841, “Cytotoxic triterpene dilactones from the stems of Kadsura ananosma” (J Nat Prod, 2010).
# Tests used:
# Assay type in all cases: functional, cell-based
# [1] = system: SMMC-7721; assay: Cytotoxicity against of human SMMC7721 cells after 48 hrs by MTT assay; conditions: SMMC-7721, 48 h
# Method in brief: (§1)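 Cells grown in RPMI-1640 or DMEM with 10% fetal bovine serum, 37 °C, 5% CO2. Seeded at 1 × 10^5 cells/mL; adherent lines attached 12 h before dosing, suspension cells (HL-60) seeded at dosing. Compound given at various concentrations in triplicate for 48 h; 10-hydroxycamptothecin positive control. MTT 4 h at 37 °C, lysis in 20% SDS-50% DMF, formazan read at 595 nm.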
# [2] = system: PANC-1; assay: Cytotoxicity against human PANC1 cells after 48 hrs by MTT assay; conditions: PANC-1, 48 h; method in brief: as §1
# [3] = system: A549; assay: Cytotoxicity against human A549 cells after 48 hrs by MTT assay; conditions: A549, 48 h; method in brief: as §1
# [4] = system: SK-BR-3; assay: Cytotoxicity against human SK-BR-3 cells after 48 hrs by MTT assay; conditions: SK-BR-3, 48 h; method in brief: as §1
# [5] = system: HL-60; assay: Cytotoxicity against human HL60 cells after 48 hrs by MTT assay; conditions: HL-60, 48 h; method in brief: as §1
Compound,IC50 [1],IC50 [2],IC50 [3],IC50 [4],IC50 [5]
C=C1C([C@@H](C)[C@H]2CC=C(C)C(=O)O2)=CC[C@]2(C)[C@H]1C[C@]1(O)C=C3C=CC(=O)OC(C)(C)[C@@H]3[C@H](OC(C)=O)C[C@@H]21 [LOGIPEDLACTONE J],> 10 µM,5.3 µM,> 10 µM,2.8 µM,2 µM
C=C1C([C@@H](C)[C@H]2CC=C(C)C(=O)O2)=CC[C@]2(C)[C@H]1C[C@]1(O)C=C3C=CC(=O)OC(C)(C)[C@@H]3CC[C@@H]21 [LONGIPEDLACTONE A],> 10 µM,> 10 µM,> 10 µM,> 10 µM,3.5 µM
C=C1C([C@@H](C)[C@H]2CC=C(C)C(=O)O2)=CC[C@]2(C)[C@H]1C[C@]1(O)[C@H]3O[C@]34C=CC(=O)OC(C)(C)[C@@H]4CC[C@@H]21 [LONGIPEDLACTONE D],> 10 µM,> 10 µM,> 10 µM,> 10 µM,> 10 µM
C=C1C([C@@H](C)[C@H]2CC=C(C)C(=O)O2)=CC[C@]2(C)[C@H]1C[C@]1(O)C=C3C=CC(=O)OC(C)(C)[C@@H]3[C@H](O)C[C@@H]21 [LONGIPEDLACTONE F],> 10 µM,8.8 µM,> 10 µM,7.4 µM,2.3 µM
C=C1C([C@@H](C)[C@H]2CC=C(C)C(=O)O2)=CC[C@]2(C)[C@H]1C[C@]1(O)[C@H]3O[C@]34C=CC(=O)OC(C)(C)[C@@H]4[C@H](O)C[C@@H]21 [LONGIPEDLACTONE G],> 10 µM,> 10 µM,> 10 µM,> 10 µM,> 10 µM
C=C1[C@@H]2C[C@]3(O)[C@H]4O[C@]45C=CC(=O)OC(C)(C)[C@@H]5[C@H](O)C[C@H]3[C@]2(C)CC[C@@]1(O)[C@@H](C)[C@H]1CC=C(C)C(=O)O1 [LONGIPEDLACTONE I],> 10 µM,> 10 µM,> 10 µM,> 10 µM,> 10 µM
C=C1[C@H]([C@@H](C)[C@H]2CC=C(C)C(=O)O2)CC[C@@]2(C)[C@@H]3C[C@@H](OC(C)=O)[C@H]4C(C)(C)OC(=O)C[C@H]5OO[C@]3(C[C@@H]12)C[C@]54O [LONGIPEDLACTONE K],> 10 µM,> 10 µM,> 10 µM,> 10 µM,> 10 µM
C=C1[C@H]([C@@H](C)[C@H]2CC=C(C)C(=O)O2)CC[C@]2(C)[C@H]1C[C@]1(O)C=C3C=CC(=O)OC(C)(C)[C@@H]3[C@H](OC(C)=O)C[C@@H]21 [LONGIPEDLACTONE L],> 10 µM,> 10 µM,> 10 µM,> 10 µM,7.3 µM
C=C1[C@@H]2C[C@]3(O)C=C4C=CC(=O)OC(C)(C)[C@@H]4[C@H](OC(C)=O)C[C@H]3[C@]2(C)CC[C@@]1(O)[C@@H](C)[C@H]1CC=C(C)C(=O)O1 [LONGIPEDLACTONE M],> 10 µM,> 10 µM,> 10 µM,> 10 µM,4.1 µM
C=C1C([C@@H](C)[C@H]2CC=C(C)C(=O)O2)=CC[C@]2(C)[C@H]1C[C@]1(O)[C@H]3O[C@]34C=CC(=O)OC(C)(C)[C@@H]4[C@H](OC(C)=O)C[C@@H]21 [LONGIPEDLACTONE N],> 10 µM,> 10 µM,> 10 µM,> 10 µM,> 10 µM
C=C1[C@@H]2C[C@]3(O)[C@H]4O[C@]45C=CC(=O)OC(C)(C)[C@@H]5[C@H](OC(C)=O)C[C@H]3[C@]2(C)CC[C@@]1(O)[C@@H](C)[C@H]1CC=C(C)C(=O)O1 [LONGIPEDLACTONE P],> 10 µM,> 10 µM,> 10 µM,> 10 µM,> 10 µM
